A3G deaminase: inhibitors of human APOBEC3G DNA deaminase; Q9HC16; recombinant A3G, ssDNA deamination FAM/TAMRA fluorescence; inhibition, % at 20 µM; hit rate 0.28% among 330,000; AID 493012;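 active = inhibition of at least 40% at 20 µM, with no more than 30% in the related APOBEC3A deaminase screen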;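 also: plate controls were DMSO wells with A3G for no effect and wells lacking A3G enzyme for full effect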
Target sequence (Q9HC16 whole entry, looked up): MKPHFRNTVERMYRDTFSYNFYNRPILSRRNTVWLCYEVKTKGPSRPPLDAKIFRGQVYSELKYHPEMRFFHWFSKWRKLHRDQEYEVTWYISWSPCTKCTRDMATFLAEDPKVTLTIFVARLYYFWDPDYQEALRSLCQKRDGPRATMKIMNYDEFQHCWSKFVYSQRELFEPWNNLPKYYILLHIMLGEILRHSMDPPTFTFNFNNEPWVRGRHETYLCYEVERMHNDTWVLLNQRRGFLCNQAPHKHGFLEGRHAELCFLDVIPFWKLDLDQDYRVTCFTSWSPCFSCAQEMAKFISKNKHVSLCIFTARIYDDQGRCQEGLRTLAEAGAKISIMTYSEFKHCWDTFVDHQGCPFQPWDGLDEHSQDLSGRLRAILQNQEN
C2C12 statin: suppression of simvastatin myotoxicity | C2C12 myotubes + simvastatin, ATP luminescence, 48 h; scaled: DMSO 0, geranylgeraniol control 100 | hit rate 0.78% among 330,000 | rescue of ATP level, % at 7.49 µM;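 active = mean ATP rescue above about 67%, or every replicate alone reaching that limit, limit read from the data, passing the limit was not always enough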;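 also: myotubes were challenged with 10 µM simvastatin during compound exposure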
ASAP1 GAP inh: blocks human ASAP1-stimulated Arf1 GTP hydrolysis; Q9ULH1; GDP FP detection; inhibition, % at 16.5 µM; hit rate 0.19% among 360,000; in the data active = inhibition above about 25%;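 also: 0% = vehicle with enzyme and substrate and 100% = no enzyme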
SUMO Mot1 rescue: blocks SUMOylation pathway, rescuing yeast Mot1-301 growth; S. cerevisiae Mot1-301 growth rescue, ATP luminescence, 38.5C; percent above DMSO median, 100 means doubled; growth rescue, % at 18.8 µM; hit rate 1% among 320,000;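 active = every valid replicate shows activation above 250% relative to neutral control wells; inactive = the rest, any valid replicate at or below 250%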;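 also: OY570 slx delta 5 strain wells were the positive control but not used for scaling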
APOBEC3A inh: human APOBEC3A DNA deaminase inhibition | AID 493011 | P31941 | recombinant A3A, FAM/TAMRA ssDNA deamination fluorescence | hit rate 0.41% among 330,000 | inhibition, % at 20 µM;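 active = at least 40% inhibition at 20 µM here, with at most 30% in a related deaminase screen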;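 also: plate controls were A3A with DMSO for no effect and wells lacking A3A enzyme for full effect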
ARFGAP1 inh: rat ARFGAP1 inhibition | Q62848 | Arfgap1-stimulated ARF1 GTP hydrolysis, GDP FP detection | inhibition, % at 16.5 µM | hit rate 0.26% among 360,000;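 active = inhibition above a per-plate limit, mean inhibition of low control wells plus 3 SD, cut at about 25% in these data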;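 also: 0% = DMSO wells with enzyme and 100% = wells lacking Arfgap1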
Target sequence (Q62848 1-136 limits assumed): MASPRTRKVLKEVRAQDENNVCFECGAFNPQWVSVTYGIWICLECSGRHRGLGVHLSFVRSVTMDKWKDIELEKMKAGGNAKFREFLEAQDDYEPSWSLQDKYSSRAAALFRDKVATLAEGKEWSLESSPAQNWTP
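Assay system: purified rat His6-Arfgap1 residues 1-136 (GAP domain); Reagent: human Δ17 ARF1 bound to GTP; Dosing: 16.5 µM single point, 1.26% DMSO; Times: GTP hydrolysis reaction 2 h at 25 °C; Signal: FP, GDP Alexa 633 tracer displaced from anti-GDP antibody, 620/688 nm; Measure: % inhibition from polarization.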
ASAP1 inh confirm: ASAP1 inhibition confirmed. hit rate 37% among 620. inhibition, % at 16.5 µM. ASAP1-stimulated Arf1 GTPase, GDP fluorescence polarization. shares compounds with ASAP1 GAP inh;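 active = mean inhibition over triplicates exceeds the hit threshold derived for the earlier primary screening run, cut at about 25% in these data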
ARFGAP1 confirm: rat ARFGAP1 inhibition, confirmed; shares compounds with ARFGAP1 inh; inhibition, % at 16.5 µM; hit rate 30% among 890; ARFGAP1-stimulated ARF1 GTP hydrolysis, GDP tracer FP;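 active = average inhibition over triplicates above the hit cutoff set in the earlier primary screen, cut at about 25% in these data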;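 also: 0% = Arfgap1 plus ARF1-GTP with DMSO and 100% = wells lacking Arfgap1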
An asterisk follows results filed as active; . = not tested or not shown; + = active, no number. The list is not random: actives were taken first. Their share in the collection is about 2.1%.

SMILES	A3G deaminase	C2C12 statin	ASAP1 GAP inh	SUMO Mot1 rescue	APOBEC3A inh	ARFGAP1 inh	ASAP1 inh confirm	ARFGAP1 confirm
CCOc1ccc2oc(C(=O)OCC(=O)N3CC(C)OC(C)C3)c(C)c2c1 (centres undefined)	-9	3	18	-13	-5	26*	.	33*
O=C(Nc1ccc(Nc2ccncc2)cc1)c1ccc(Nc2ccnc3ccc([N+](=O)[O-])cc23)cc1[N+](=O)[O-]	.	.	15	-13	.	74*	.	+
CCC(=O)N[C@H]1C=C[C@@H](CC(=O)OC)O[C@@H]1CO	.	-16	.	.	.	.	.	.
CC(=O)Nc1cc(-c2ccc(N3CCN(C)CC3)cc2)cn2c(-c3ccc(S(C)(=O)=O)cc3)cnc12	.	0	69*	.	.	74*	148*	142*
COc1cc2c3nnc(-c4ccccc4)c-3cn(Cc3ccccc3F)c2cc1OC	-8	.	58*	85	-4	36*	116*	36*
COCCn1c(SCc2ccc(C)cc2)nc2c1c(=O)[nH]c(=O)n2C	1	11	-9	-10	3	3	.	.
CCC(C)N(C(=O)COc1ccccc1C#N)C1CCS(=O)(=O)C1 (centres undefined)	-9	4	2	81	-1	5	.	.
O=C(N[C@@H]1CC[C@H](CC(=O)N2CCOCC2)O[C@@H]1CO)c1ccccn1	.	2	.	.	.	.	.	.
COc1ccc(NC(=O)Nc2ccc3c(c2)[C@H]2C[C@@H](CC(=O)O)O[C@@H](CO)[C@H]2O3)cc1	.	0	.	.	.	.	.	.
COCCNC(=O)C[C@@H]1CC[C@H]2[C@@H](COC[C@H](O)CN2C(=O)Nc2ccc3c(c2)OCO3)O1	.	2	.	.	.	.	.	.
COc1ccc(S(=O)(=O)N[C@@H]2C=C[C@H](CC(=O)O)O[C@H]2CO)cc1	.	0	.	.	.	.	.	.
O=C(NCc1ccncc1)C(=O)N/N=C/c1ccc(OCc2ccccc2)cc1	1	.	31*	-13	5	58*	41*	99*
O=C(Nc1cccc(-c2nc3ccccc3[nH]2)c1)c1cccc(NC(=O)c2ccco2)c1	2	-83	44*	-1	5	77*	76*	123*
CC=Cc1ccc2n(c1=O)C[C@H]1[C@H](CO)[C@@H](C(=O)NCC(F)(F)F)N(CCC)[C@@H]21 (mixture of isomers)	.	-6	.	.	.	.	.	.
C[C@H](CO)N1C[C@H](C)[C@H](CN(C)C(=O)CC2CC2)Oc2cc(C#CC(C)(C)O)ccc2S1(=O)=O	.	-2	.	.	.	.	.	.
COCCC1CCCCN1C(=O)c1cc(COc2cccc(C(C)=O)c2)on1 (centres undefined)	-7	-9	8	1	-2	25*	.	-11
Oc1ccccc1C=NNC(=S)NN=Cc1ccccc1O	.	-1	32*	.	.	55*	58*	71*
C=CCN(CC=C)CCCOc1ccc(C)cc1OC	10	.	51*	407	1	46*	0	-7
Cc1[nH][nH]c(=O)c1C(c1ccc(-c2cccc(C(=O)O)c2)o1)c1c(C)[nH][nH]c1=O	7	.	26*	-3	21	31*	-3	-10
C[C@H]1CN([C@@H](C)CO)C(=O)c2cc(NC(=O)C3CCCCC3)ccc2O[C@@H]1CN(C)S(=O)(=O)c1cn(C)cn1	.	3	.	.	.	.	.	.
CC(=O)c1ccc(NC2=C(N3CCOCC3)C(=O)c3ccccc3C2=O)cc1	14	-10	27*	9	-2	25*	13	1
C[C@H](CO)N1C[C@H](C)[C@@H](CN(C)C(=O)C2CCOCC2)Oc2ncc(C3=CCCCC3)cc2C1=O	.	23	.	.	.	.	.	.
COc1cc(NC(=O)c2cc3c(C)nc4ccccc4c3o2)cc(OC)c1OC	-8	-34	33*	6	-3	47*	69*	52*
O=C(N/N=C/c1cc(Cl)ccc1O)c1ccc(Br)cc1	.	.	52*	-4	.	65*	76*	99*
O=C(COC(=O)c1ccc([N+](=O)[O-])cc1)NC12CC3CC(CC(C3)C1)C2	-3	5	-8	-23	1	26*	.	-5
SMILES	A3G deaminase	C2C12 statin	ASAP1 GAP inh	SUMO Mot1 rescue	APOBEC3A inh	ARFGAP1 inh	ASAP1 inh confirm	ARFGAP1 confirm
O=C(Cn1cnc2ccccc2c1=O)N1CCOCC1	-3	.	17	-5	-5	12	.	.
O=C(N/N=C/C=C/c1ccc([N+](=O)[O-])cc1)c1cccs1	2	7	54*	99	22	60*	67*	66*
O=C(CC(=O)Nc1ccccc1C(F)(F)F)Nc1ccccc1C(F)(F)F	-8	1	23	60	-1	-1	.	.
C[C@H]1CN([C@@H](C)CO)C(=O)c2cc(-c3ccncc3)cnc2O[C@@H]1CN(C)Cc1ccc(Oc2ccccc2)cc1	.	-3	.	.	.	.	.	.
COc1ccc2c(c1)CC/C(=C\c1ccc(OC)c(Cn3nc(C)cc3C)c1)C2=O	-2	0	46*	-14	-1	29*	56*	8
CO[C@H]1CN(C)C(=O)c2cc(NC(=O)C3CC3)ccc2OC[C@H](C)N(CC2CCOCC2)C[C@H]1C	.	6	.	.	.	.	.	.
C[C@@H]1CN([C@@H](C)CO)C(=O)c2cc(C3=CCCC3)cnc2O[C@H]1CN(C)C(=O)Cc1ccncc1	.	19	.	.	.	.	.	.
O=C(O)c1cc(NN=Nc2cccc([N+](=O)[O-])c2)cc([N+](=O)[O-])c1	-4	7	29*	79	1	48*	81*	94*
COc1ccc(OC)c(Nc2cc3ccccc3c(=O)[nH]2)c1	-10	-17	30*	23	-3	27*	16	17
COc1cccc(Oc2cn[nH]c2-c2ccc(OCC(=O)NN)cc2O)c1	1	6	10	-11	10	2	.	.
Clc1cccc(Cl)c1CON/C=N/c1ncnc2sccc12	-3	5	93*	4	-2	86*	67*	66*
CCOc1cc(/C=N/n2c(C)nnc2C)ccc1O	0	.	5	2	-2	28*	.	7
O=[N+]([O-])c1cc(Cl)ccc1Sc1cccc2cccnc12	-7	-4	9	8	4	-4	.	.
COc1ccc(/C=N/Nc2cc(C)nc3ccc(OC)cc23)c(OC)c1	0	-401	43*	23	2	33*	93*	93*
O=C(COC(=O)C12CC3CC(CC(C3)C1)C2)N1CCN(S(=O)(=O)c2ccccc2)CC1	-3	-11	-10	-19	-3	29*	.	3
CC1CC(C)CN(C(=O)COC(=O)c2cc3ccccc3oc2=O)C1 (centres undefined)	-4	1	-2	-24	0	1	.	.
Cc1ccc(S(=O)(=O)N[C@@H]2CC[C@@H](CC(=O)N3CCN(c4ccccc4)CC3)O[C@H]2CO)cc1	.	2	.	.	.	.	.	.
C[C@@H]1CN([C@@H](C)CO)C(=O)c2cc(N(C)C)ccc2O[C@@H]1CN(C)Cc1ccc(C(=O)Nc2ccccc2N)cc1	.	-123	.	.	.	.	.	.
